{"data": "Published values gathered from unrelated publications", "target": "Tyrosine-protein kinase CSK (CSK, Homo sapiens, UniProt P41240)", "note": "Lines come from different studies, so protocols differ."}
{"Compound": "N#Cc1ccc(Nc2ccc3[nH]c(=O)[nH]c3c2)c(Cl)c1", "test": "cell-free assay, competition with immobilised ligand", "conditions": "1 µM", "remaining binding": "89%"}
{"Compound": "CN(CCCC(F)(F)F)c1nccc(-c2cnn3ncccc23)n1", "test": "binding", "conditions": "1 µM", "remaining binding": "91%"}
{"Compound": "CCN1CCN(Cc2ccc(C(=O)Nc3ccc(C)c(Oc4ccc5c(c4)CC(=O)N5)c3)cc2C(F)(F)F)CC1", "test": "binding, competition with immobilised ligand", "conditions": "1 µM", "remaining binding": "100%"}
{"Compound": "CNC(=O)[C@@H]1CC[C@@H](n2c(-c3ccc4cnccc4c3)nc3ccc(C(=O)NCc4cccc(C(N)=O)c4)cc32)C1", "test": "binding, competition with immobilised ligand", "conditions": "1 µM", "remaining binding": "100%"}
{"Compound": "O=C(Nc1c[nH]nc1C(=O)NC1CCNCC1)c1cc(F)cc(F)c1", "test": "binding, competition with immobilised ligand", "conditions": "1 µM", "remaining binding": "100%"}
{"Compound": "O=C(NCCCC1CCCCC1)c1ccc(CNC(=O)c2cnn(-c3ccccc3)c2C(F)(F)F)cc1", "test": "cell-free assay, competition with immobilised ligand", "conditions": "0.1 µM", "remaining binding": "100%"}
{"Compound": "c1cncc(-c2cccc(Nc3nccc(NC4CCCCC4)n3)c2)c1", "test": "binding, competition with immobilised ligand", "conditions": "10 µM", "remaining binding": "88%"}
{"Compound": "C[C@H]1CCN(c2nccc(-c3cnn4ncccc34)n2)C1", "test": "binding", "conditions": "1 µM", "remaining binding": "83%"}
{"Compound": "CC(C)CC(=O)N1CCc2nc(-c3ccc(Br)cc3)nc(N(C)Cc3ccccc3)c2C1", "test": "cell-free assay, competition with immobilised ligand", "conditions": "0.1 µM", "remaining binding": "100%"}
{"Compound": "c1cnn2ncc(-c3ccnc(N4CCC45COC5)n3)c2c1", "test": "binding", "conditions": "1 µM", "remaining binding": "88%"}
{"Compound": "O=C(NCCCN1CCOCC1)c1ccc(Nc2nccc(-c3cc4ccccc4s3)n2)cc1", "test": "binding, competition with immobilised ligand", "conditions": "1 µM", "remaining binding": "90%"}
{"Compound": "Nc1c(C(=O)NCc2ccc(C(=O)NCCCC3CCCCC3)cc2)cnn1-c1ccccc1", "test": "cell-free assay, competition with immobilised ligand", "conditions": "0.1 µM", "remaining binding": "100%"}
{"Compound": "COc1ccnn2ncc(-c3ccnc(N(C)C)n3)c12", "test": "binding", "conditions": "1 µM", "remaining binding": "96%"}
{"Compound": "C[C@H](NC(=O)c1cnc2n1[C@](C)(Cc1ccc(C#N)cc1)C(=O)N2c1cc(Cl)c(F)c(Cl)c1)C(=O)NC1(c2ccccn2)CC1", "test": "cell-free assay, competition with immobilised ligand", "conditions": "1 µM", "remaining binding": "100%"}
{"Compound": "COc1cnc(Nc2cccc(S(N)(=O)=O)c2)nc1N1CCN(c2ccccc2)C(=O)C1", "test": "binding, competition with immobilised ligand", "conditions": "1 µM", "remaining binding": "100%"}
{"Compound": "O=C(NCCCN1CCOCC1)c1ccc(Nc2ncc(Cl)c(-c3ccc(Cl)s3)n2)cc1", "test": "binding, competition with immobilised ligand", "conditions": "1 µM", "remaining binding": "86%"}
{"Compound": "Cc1ccc(-n2nc(C(C)(C)C)cc2NC(=O)Nc2ccc(-n3c(N)c(C(N)=O)c4nc5ccccc5nc43)cc2)cc1", "test": "cell-free assay, competition with immobilised ligand", "conditions": "1 µM", "remaining binding": "0.9%"}
{"Compound": "F[C@@H]1CCN(c2nccc(-c3cnn4ncccc34)n2)C1", "test": "binding", "conditions": "1 µM", "remaining binding": "100%"}
{"Compound": "O=C(c1ccc(Nc2nccc(-c3cc4ccccc4s3)n2)cc1)N1CCC(N2CCCC2)CC1", "test": "binding, competition with immobilised ligand", "conditions": "1 µM", "remaining binding": "100%"}
{"Compound": "CC(=O)C1=C(C)N(c2cccc(C(F)(F)F)c2)C(=O)N[C@@H]1c1ccc(C#N)nc1", "test": "cell-free assay, competition with immobilised ligand", "conditions": "1 µM", "remaining binding": "90%"}
{"Compound": "N[C@@H]1CCN(c2nccc(-c3cnn4ncccc34)n2)C1", "test": "binding", "conditions": "1 µM", "remaining binding": "94%"}
